Screening data as filed in PubChem.
Rows were chosen to be rich in hits. Some 11% of all compounds tested hit in one or more screens of this group.
WT yeast gro inh – growth inhibition of WT yeast, mitochondrial fusion screen; inhibition, % at 10 µM; 2.1% of 190,000 active; mitochondrial fusion phenotypic screen, WT strain; in the data active means inhibition above about 58%; tested in S. cerevisiae
Diaph inh CS – inhibits diaphorase or chemically oxidizes, flagging diaphorase assay artifacts; diaphorase resazurin-to-resorufin fluorescence, NADH, 16 min; bacterial (C. kluyveri) enzyme, not human; inhibition, % at 20 µM; 0.69% of 190,000 active;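 active means primary screen inhibition at 20 µM above a set limit, cut at about 50% in these data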;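 further: plate controls were DMSO with full reaction for no effect and wells lacking NADH for full effect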
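System: Bacterial diaphorase enzyme (C. kluyveri) | Incubation: 16-min room-temperature incubation before reading | Benchmarks: No-NADH positive control and DMSO neutral control | Measured by: Resorufin fluorescence 544/590 nm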
Lmaj promast – reduces viability of Leishmania major promastigotes; resazurin fluorescence viability; inhibition, % at 10 µM; 9% of 200,000 active; AID 1063;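 further: promastigotes grown with compound for 44 hours at 28 °C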
Diaph act CS – activates diaphorase or chemically reduces, flagging diaphorase assay artifacts; Diaphorase/resazurin coupled assay, resorufin fluorescence, 16 min; hits give high values; 1 = vehicle wells, 0 = NADH-free wells; activation factor at 20 µM; 0.005% of 190,000 active; AID 1229;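 active means diaphorase activity raised at least twofold by the compound at 20 µM; inactive means activation factor below 2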
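Material: Purified diaphorase enzyme from Clostridium kluyveri | Buffer or medium: 50 mM HEPES pH 7.4 with 4.542 mM MgCl2, 0.005% Tween 20 | Times: 16 min enzyme reaction, ambient temperature | Signal: Red resorufin fluorescence at 544/590 nm excitation/emission | Measure: Increased resorufin signal from activators or reducing compounds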
G6PDH CS – counter-screen for G6PDH assay hits: L. mesenteroides G6PDH inhibition | Purified L. mesenteroides G6PDH, diaphorase/resazurin coupled fluorescence, 45 min | inhibition, % at 5 µM | 0.12% of 200,000 active
Starred values were filed as active, the others as inactive; / = no result shown. Unless noted, no stated cut-off is given here; in the data, active means inhibition above about 50%; inactive means the rest.

SMILES	WT yeast gro inh	Diaph inh CS	Lmaj promast	Diaph act CS	G6PDH CS
O=C(N=Nc1c(O)[nH]c2ccccc12)c1cccc(S(=O)(=O)Nc2ccccc2Cl)c1	6	9	4	0.9	11
CCOC(=O)N1CCC(N2CCCC(C(=O)c3ccc4cc(OC)ccc4c3)C2)CC1 (centres undefined)	42	11	98*	0.9	8
Cc1ccc(CN2CCN(C3CCOCC3)CC2CCO)cc1 (centres undefined)	0	18	62*	0.8	16
Cc1c(C#N)c2ccccc2n1CC(=O)NCc1ccccc1	7	-10	14	1.1	6
Fc1ccc(-c2nc(-c3cccs3)[nH]c2-c2ccc(F)cc2)cc1	78*	8	99*	0.9	9
COc1ccc(N2CC(C(=O)N/N=C/c3cc([N+](=O)[O-])ccc3O)CC2=O)cc1 (centres undefined)	-22	55*	-4	0.5	-6
Cc1ccc(Cn2nnnc2CN2CCC(c3nc4ccc(Cl)cc4[nH]3)CC2)cc1	3	19	55*	0.8	-17
CCN(CC)c1nc2ccccc2c(N)c1-c1ccccc1	11	5	100*	1	4
CC(=O)c1ccc(N2CCN(C(=O)CCCc3nc4ccccc4s3)CC2)cc1	-2	16	1	0.8	-2
CC(=O)Nc1sc2c(c1-c1nc3ccccc3s1)CCN(C(C)C)C2	58*	40	100*	0.6	8
O=C(COc1ccc([N+](=O)[O-])cc1)NNC(=S)NC(=O)c1ccc(Br)cc1	70*	33	-10	0.7	0
O=S(=O)(NC1c2cccc3cccc(c23)C1N1CCNCC1)c1ccc(Cl)cc1 (centres undefined)	13	19	100*	0.8	11
CCC1(C)Cc2nc3[nH]c(=S)n(-c4ccccc4)c(=O)c3cc2CO1 (centres undefined)	19	7	56*	0.9	-1
Clc1ccc2c(N/N=C/c3ccccc3Br)ccnc2c1	95	-10	99*	1.1	-1
Nc1c(-c2ccccc2)c(CSc2nc3ccccc3[nH]2)nn1-c1ccc(Cl)cc1	72*	3	97*	1	16
Cc1ccc(C)c2[nH]c(=O)c(CN(CCN3CCCC3)C(=O)Nc3cccc(Cl)c3)cc12	5	-6	100*	1.1	-53
O=C(O)c1ccccc1-c1ccccc1C(=O)NCc1cccc(C(F)(F)F)c1	-12	22	-6	0.8	10
COC(=O)c1cc2ccsc2n1Cc1ccccc1F	29	11	-2	0.9	5
COc1ccc2nc(NC(=O)CN(C)S(=O)(=O)c3cccs3)sc2c1	7	22	47	0.8	-3
O=C(NC(=S)Nc1cc([N+](=O)[O-])ccc1O)c1cccnc1	15	32	-6	0.7	6
O=C(NCC(c1cccnc1)N1CCN(c2ccccc2F)CC1)C1CCCCC1 (centres undefined)	2	6	71*	0.9	2
COc1ccc(C(=O)/C=C/C(=O)N(CC(=O)NC2CCCCC2)Cc2cccs2)c(O)c1	65*	18	31	0.8	11
O=C(O)CN1CCc2ccccc2C1	10	4	5	1	4
COc1ccc(CN2CCN(S(=O)(=O)c3ccccc3)CC2)c(OC)c1	7	13	11	0.9	3
CS(=O)(=O)N1CCCC(C(=O)Nc2ccc(F)cc2F)C1 (centres undefined)	-20	10	-9	0.9	3
SMILES	WT yeast gro inh	Diaph inh CS	Lmaj promast	Diaph act CS	G6PDH CS
O=C(COC(=O)C12CC3CC(CC(Br)(C3)C1)C2)N1CCOCC1	0	10	-3	0.9	4
CCN1CCN(C(=S)c2ccc(SC)cc2)CC1	1	14	91*	0.9	1
CC(C)[C@H](NC(=O)c1ccccc1)C(=O)OCC(=O)c1ccccc1F	-8	3	5	1	15
CCSc1nnc(N2C(=O)CC(c3ccsc3)C3=C2CC(C)(C)CC3=O)s1 (centres undefined)	10	2	67*	1	30
O=C(c1ccc(Sc2cccc(Cl)c2)c([N+](=O)[O-])c1)N1CCN(c2ccccn2)CC1	36	14	-6	0.9	8
O=C(Nc1ccc(Cl)cc1)c1csc(Cc2ccccc2)n1	74*	19	0	0.8	12
Cc1nn(C)cc1CN1CCC(CO)(CCOc2ccccc2)CC1	2	6	74*	0.9	7
CN(c1ccccc1)S(=O)(=O)c1ccc(NC(=O)c2ccc(-c3ccccc3)cc2)cc1	-9	14	97*	0.9	7
OCCC1CN(Cc2nc3ccccc3s2)CCN1CCc1ccccc1 (centres undefined)	4	8	84*	0.9	2
COc1ccc(C(=O)Nc2ccccc2C(=O)N/N=C/c2ccco2)cc1	43	-3	-6	1	2
c1ccc2c(c1)oc1c(Nc3ccc(CN4CCOCC4)cc3)ncnc12	-19	3	89*	1	4
O=S1(=O)CCC(NC(=S)SCCOc2ccccc2)C1 (centres undefined)	1	14	92*	0.9	14
O=S(=O)(c1ccccc1)c1cnn(-c2ccccc2)c1-c1ccc(Cl)cc1	34	28	55*	0.7	8
Cc1ccc(S(=O)(=O)NCCSc2nnnn2-c2ccccc2)cc1	14	15	7	0.9	11
O=C(O)c1csc(N/N=C/c2ccc(Br)cc2)n1	1	19	-5	0.8	14
CCS(=O)(=O)N1CCN(Cc2ccc([N+](=O)[O-])cc2)CC1	-9	8	-5	0.9	13
COCCNC(=O)c1noc2c1CCc1cc(OC)ccc1-2	-3	6	-10	0.9	-14
COCCNC(=O)/C(C#N)=C\c1ccc(CNS(=O)(=O)c2ccc(C)cc2)o1	4	-2	-4	1	8
Cc1ccc(C(=O)N/C(=C\c2ccc(-c3ccc(Br)cc3)o2)C(=O)NCCCN(C)C)cc1	3	-29	100*	1.3	3
COc1ccc(-c2cc(C(=O)N3CCN(C(c4ccccc4)c4ccccc4)CC3)no2)cc1OC	-20	34	94*	0.7	4
C=COCCNC(=S)N1CCOCCOCCN(C(=S)NCCOC=C)CCOCCOCC1	1	-3	-4	1	2
CC(=O)Cc1nsc(NC(=O)c2ccc(-c3cc(Cl)ccc3Cl)o2)n1	71*	8	-4	0.9	-6
NCC/C=C1/c2ccccc2CSc2ccccc21	-14	0	54*	1	4
CSCCC(NC(=O)c1ccccc1)C(=O)Nc1ccc(NC(C)=O)cc1 (centres undefined)	-8	8	55*	0.9	17
CN(c1ccccc1)S(=O)(=O)c1cccc(C(=O)NNC(=O)c2ccccc2)c1	-5	10	2	0.9	5
